Calls of active or inactive are those of the source. No cut-off for these calls is given here.
Legend:
DNA [1] = experiment: Displacement of Ethidium bromide from (AT)5 (5'-GGGATATA-TATATCCC-3') DNA (unknown origin)/EtBr complex assessed as decrease in initial absorbance of DNA by crystal violet staining based analysis; assay type: nucleic-acid assay
[2] = Binding affinity to DDD hairpin DNA (unknown origin) assessed as binding constant at 100 uM by ITC analysis
Method in brief: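 Isothermal titration calorimetry of DDD hairpin (10 μM in cell) titrated with ligand (100 μM in syringe), 10 mM Tris-HCl pH 7.0, 30 °C; 25 injections of 10 μL. Heats of dilution subtracted; single-site binding model fitted; K averaged from triplicate experiments.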

[3] = Displacement of Ethidium bromide from G5C5 (5'-AAAGGGGG-CCCCCTTT-3') DNA (unknown origin)/EtBr complex assessed as decrease in initial absorbance of DNA by crystal violet staining based analysis
Calf thymus DNA [4] = experiment: Ratio of Kapp for displacement of ethidium bromide from calf thymus DNA/EtBr complex to Kapp for displacement of ethidium bromide from calf thymus DNA/EtBr in presence of methyl green; assay type: nucleic-acid assay; settings: Bos taurus
Method in brief: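 Fluorescence titration of CT DNA (1.0 μM/bp) plus ethidium (0.5 μM), with or without netropsin or methyl green (0.5 μM each), against increasing ligand in 10 mM Tris-HCl pH 7.0. Excitation 520 nm, emission 590 nm, read after 3 min equilibration. C50 is the concentration giving 50% fluorescence loss; Kapp = 9.5×10^6 M⁻¹ × C_ethidium/C50.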

DNA [5] = experiment: Displacement of Ethidium bromide from A5T5 (5'-GGGAAAAATTTTTCCCCC-3') DNA (unknown origin)/EtBr complex assessed as decrease in initial absorbance of DNA by crystal violet staining based analysis; assay type: nucleic-acid assay
Calf thymus DNA [6] = experiment: Binding affinity to calf thymus DNA assessed as change in melting temperature by UV thermal denaturation assay; assay type: nucleic-acid assay; settings: Bos taurus
Method in brief: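 CT DNA in 10 mM Tris-HCl pH 7.0 at a DNA:ligand ratio of 30:1, in 1 cm quartz cuvettes. Absorbance read every 2 °C from 25 to 95 °C, heating at 1 °C/min. Tm taken from first-derivative plots.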

[7] = Displacement of Ethidium bromide from NFAT1 (5-GAAAAA-3') hairpin DNA (unknown origin)/EtBr complex assessed as decrease in initial absorbance of DNA by crystal violet staining based analysis
[8] = Binding affinity to DDD (5-CGAATT-3') hairpin DNA (unknown origin) assessed as binding constant by isothermal titration calorimetry
Calf thymus DNA [9] = experiment: Binding affinity to calf thymus DNA in Tris-HCl buffer at pH 7.0 assessed as minimal change in viscosity incubated for 30 mins by Ostwald viscometer analysis; assay type: nucleic-acid assay; settings: Bos taurus
Method in brief: (§1)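 Ostwald viscometer at 23.0 ± 1 °C. CT DNA held at 300 μM/bp in 10 mM Tris-HCl pH 7.0 with ligand or ethidium at 0–26 μM, incubated 30 min before timing flow. (η/η0)^1/3 plotted against [ligand]/[DNA]; three replicates, SD shown.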

Calf thymus DNA [10] = experiment: Binding affinity to calf thymus DNA assessed as bathochromic shift by UV spectroscopic analysis; assay type: nucleic-acid assay; settings: Bos taurus
Method in brief: (§2)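 UV titration in 10 mM Tris-HCl pH 7.0 with ligand fixed at 5.0 μM and CT DNA:ligand ratios of 0:1, 1:1, 2:1, 5:1, 10:1 and 30:1.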

DNA [11] = experiment: Binding affinity to pUC-19 plasmid DNA (unknown origin) assessed as DNA cleavage incubated for 30 mins in presence of BamHI restriction enzyme by ethidium bromide staining based agarose gel electrophoresis analysis; assay type: nucleic-acid assay
Method in brief: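 pUC-19 linearized with AlwNI (37 °C, 30 min), enzyme heat-killed at 80 °C for 20 min, then incubated with varying ligand concentrations. BamHI digestion for 30 min at 37 °C. Run on 1% agarose containing ethidium bromide, 120 V for 40 min; visualized by UV transillumination.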

Calf thymus DNA [12] = experiment: Binding affinity to calf thymus DNA in Tris-HCl buffer at pH 7.0 assessed as lengthening of DNA from intercalation of drug incubated for 30 mins by Ostwald viscometer analysis; assay type: nucleic-acid assay; settings: Bos taurus; method in brief: as §1
Calf thymus DNA [13] = experiment: Binding affinity to calf thymus DNA assessed as hypochromic shift by UV spectroscopic analysis; assay type: nucleic-acid assay; settings: Bos taurus; method in brief: as §2
[14] = Displacement of Ethidium bromide from DDD (5-CGAATT-3') hairpin DNA (unknown origin)/EtBr complex assessed as decrease in initial absorbance of DNA by crystal violet staining based analysis
[15] = Displacement of Ethidium bromide from cMyc (5'-CACGTG-3') hairpin DNA (unknown origin)/EtBr complex assessed as decrease in initial absorbance of DNA by crystal violet staining based analysis
[16] = Displacement of Ethidium bromide from STAT6 (5'-TCCTAG-3') hairpin DNA (unknown origin)/EtBr complex assessed as decrease in initial absorbance of DNA by crystal violet staining based analysis
[17] = Displacement of Ethidium bromide from cMyc (5'-CACGTG-3') hairpin DNA (unknown origin)/EtBr complex assessed as binding constant by crystal violet staining based analysis
AT rich DNA [18] = experiment: Displacement of Ethidium bromide from AT3 (5'-ATATAT-3') hairpin DNA (unknown origin)/EtBr complex assessed as binding constant by crystal violet staining based analysis; assay type: nucleic-acid assay
[19] = Displacement of Ethidium bromide from G6 (5'-GGGGGG-3') hairpin DNA (unknown origin)/EtBr complex assessed as decrease in initial absorbance of DNA by crystal violet staining based analysis
[20] = Displacement of Ethidium bromide from STAT6 (5'-TCCTAG-3') hairpin DNA (unknown origin)/EtBr complex assessed as binding constant by crystal violet staining based analysis
Calf thymus DNA [21] = experiment: Binding affinity to calf thymus DNA in Tris-HCl buffer at pH 7.0 assessed as rigidification of DNA from intercalation of drug incubated for 30 mins by Ostwald viscometer analysis; assay type: nucleic-acid assay; settings: Bos taurus; method in brief: as §1
[22] = Displacement of Ethidium bromide from NFAT1 (5-GAAAAA-3') hairpin DNA (unknown origin)/EtBr complex assessed as binding constant by crystal violet staining based analysis
AT rich DNA [23] = experiment: Displacement of Ethidium bromide from AT3 (5'-ATATAT-3') hairpin DNA (unknown origin)/EtBr complex assessed as decrease in initial absorbance of DNA by crystal violet staining based analysis; assay type: nucleic-acid assay
Calf thymus DNA [24] = experiment: Binding affinity to calf thymus DNA in Tris-HCl buffer at pH 7.0 assessed as decrease in viscosity incubated for 30 mins by Ostwald viscometer analysis; assay type: nucleic-acid assay; settings: Bos taurus; method in brief: as §1
Calf thymus DNA [25] = experiment: Binding affinity to calf thymus DNA in Tris-HCl buffer at pH 7.0 assessed as change in entropy at 100 uM by isothermal titration […] analysis; assay type: nucleic-acid assay; settings: Bos taurus
Method in brief: (§3)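 ITC of CT DNA (100 μM/bp in cell) titrated with ligand (100 μM in syringe), 10 mM Tris-HCl pH 7.0; 25 injections of 10 μL at 30 °C, or for one ligand 50 injections of 5 μL at 27 °C. Buffer-into-DNA heats subtracted; single-site model gives K, N, ΔH and ΔS.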

Calf thymus DNA [26] = experiment: Binding affinity to calf thymus DNA in Tris-HCl buffer at pH 7.0 assessed as change in enthalpy at 100 uM by isothermal titration […] analysis; assay type: nucleic-acid assay; settings: Bos taurus; method in brief: as §3
[27] = Binding affinity to DDD hairpin DNA (unknown origin) in Tris-HCl buffer at pH 5.0 assessed as reduction in base stacking band formation at 280nm at 1 mM incubated for 5 mins by CD spectra analysis
Method in brief: (§4)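 Ligand (1 mM stock) added in small aliquots to DDD hairpin (8.8 μM) in 10 mM Tris-HCl pH 5.0; mixed by inversion and incubated 5 min at 20 °C. CD recorded 215–350 nm in 0.5 nm steps as the average of three scans.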

[28] = Binding affinity to DDD hairpin DNA (unknown origin) in Tris-HCl buffer at pH 5.0 assessed as negligible changes in helicity band formation at 245nm at 1 mM incubated for 5 mins by CD spectra analysis; method in brief: as §4
[29] = Binding affinity to DDD hairpin DNA (unknown origin) in Tris-HCl buffer at pH 5.0 assessed as negative induced CD bands formation at 310nm at 1 mM incubated for 5 mins by CD spectra analysis; method in brief: as §4
Calf thymus DNA [30] = experiment: Binding affinity to calf thymus DNA in Tris-HCl buffer at pH 7.0 assessed as differential groove occupancy at 100 uM by ITC analysis; assay type: nucleic-acid assay; settings: Bos taurus; method in brief: as §3

Row | Compound | C50 (DNA [1]) | K [2] | C50 [3] | Ratio (Calf thymus DNA [4]) | C50 (DNA [5]) | ΔTm (Calf thymus DNA [6]) | C50 [7] | K [8] | Activity (Calf thymus DNA [10]) | IC50 (DNA [11]) | Activity (Calf thymus DNA [13]) | C50 [14] | C50 [15] | C50 [16] | K [17] | K (AT rich DNA [18]) | C50 [19] | K [20] | K [22] | C50 (AT rich DNA [23]) | other results
1 | CN(C)c1ccc(C(=C2C=CC(=[N+](C)C)C=C2)c2ccc(/C=C/c3cc4c(cc3/C=C/c3ccc(C(=C5C=CC(=[N+](C)C)C=C5)c5ccc(N(C)C)cc5)cc3)OCO4)cc2)cc1 | – | 7.5 10^5/M | – | > 8 | – | 3.3 °C | 1.27 µM | 7.54 10^5/M | Active | 5.4 µM | Active | 0.78 µM | 1.8 µM | 1.12 µM | 32000 M⁻¹ | 5.79 10^5/M | 1.1 µM | 2.22 10^5/M | 49.8 10^5/M | 1.21 µM | Activity (Calf thymus DNA [24]): Dose-Dependent Effect; deltaS (Calf thymus DNA [25]): 0.316 kcal/mol; deltaH (Calf thymus DNA [26]): 85.8 kcal/mol; Activity [27]: Active; Activity [28]: Active; Activity [29]: Active; Activity (Calf thymus DNA [30]): Active
2 | CN(C)c1ccc(C(=C2C=CC(=[N+](C)C)C=C2)c2ccc(-c3cc4c(cc3-c3ccc(C(=C5C=CC(=[N+](C)C)C=C5)c5ccc(N(C)C)cc5)cc3)OCO4)cc2)cc1 | – | 2.4 10^5/M | – | – | – | 2.6 °C | 1.23 µM | – | – | – | – | 1.47 µM | 1.42 µM | 1.32 µM | – | – | 1.25 µM | – | – | 1.36 µM | –

More lines, main results first:

Row | C50 (DNA [1]) | K [2] | C50 [3] | Ratio (Calf thymus DNA [4]) | C50 (DNA [5]) | ΔTm (Calf thymus DNA [6]) | C50 [7] | K [8] | Activity (Calf thymus DNA [10]) | IC50 (DNA [11]) | Activity (Calf thymus DNA [13]) | C50 [14] | C50 [15] | C50 [16] | K [17] | K (AT rich DNA [18]) | C50 [19] | K [20] | K [22] | C50 (AT rich DNA [23]) | Compound | other results
3 | 2.75 µM | 96.4 10^5/M | 2.99 µM | 2.3 | 2.61 µM | 6.2 °C | – | – | – | – | – | – | – | – | – | – | – | – | – | – | CN(C)c1ccc(C(=C2C=CC(=[N+](C)C)C=C2)c2ccc(N(C)C)c(-c3ccccc3)c2)cc1 | –
4 | – | 21.1 10^5/M | – | – | – | 3.6 °C | 0.69 µM | 21.1 10^5/M | Active | 67 µM | Active | 0.54 µM | 0.57 µM | 0.56 µM | 114000 M⁻¹ | 0.32 10^5/M | 0.51 µM | 1.8 10^5/M | 1.14 10^5/M | 1.11 µM | CN(C)c1ccc(C(=C2C=CC(=[N+](C)C)C=C2)c2ccccc2-c2ccccc2-c2ccccc2C(=C2C=CC(=[N+](C)C)C=C2)c2ccc(N(C)C)cc2)cc1 | Activity (Calf thymus DNA [9]): Dose-Dependent Effect; Activity (Calf thymus DNA [12]): Active; Activity (Calf thymus DNA [21]): Active
5 | 2.71 µM | 48.7 10^5/M | 3.36 µM | – | 3.13 µM | 2.2 °C | – | – | – | – | – | – | – | – | – | – | – | – | – | – | CN(C)c1ccc(C(=C2C=CC(=[N+](C)C)C(c3ccccc3)=C2)c2ccc(N(C)C)c(-c3ccccc3)c2)cc1-c1ccccc1 | –

Source: ChEMBL document CHEMBL5365533, “DNA major versus minor groove occupancy of monomeric and dimeric crystal violet derivatives. Toward structural correlations” (Bioorg Med Chem, 2023)
